Series [1] in a line: Logarithm of cumulative stability constant was determined.
The species named for a further series is Rattus norvegicus. As to the kind of experiment: Percentage of mobilization of iron in 2 hours from rat hepatocytes. The format is functional, Hepatocyte.
Series [2] is described as follows: Percentage of release of lactic dehydrogenase from rat hepatocytes. The series is classed as functional, Hepatocyte. Summed up: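 Primary rat hepatocytes were plated at 1 × 10⁶/dish, pulsed 17 h with human diferric ⁵⁹Fe-transferrin (100 µg/mL), washed, then exposed to chelators in triplicate. LDH was measured in the supernatant at 6 h.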
Series [3] can be described thus: Partition coefficient (logD7.4). The format is physicochemical. The note with it: octanol/water, pH 7.4. Summed up:
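Automated filter-probe partitioning between MOPS buffer (50 mM, pH 7.4) and octan-1-ol, each phase pre-equilibrated with the other and purged with nitrogen. UV absorbance was read until stable, then octanol was added in at least 10 aliquots. An estimate came from each addition, giving a mean and standard deviation.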

For another series, the species on record is Equus caballus. As to the kind of experiment: Percentage of removal of iron from iron-protein-ferritin. The format is functional. Also noted: concentration or dose not given beside the values. Summed up: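 Horse spleen ferritin (iron cores equivalent to 450 μM) was incubated with chelator (5 mM) in HEPES (0.1 M, pH 7.2) at 37 °C for up to 36 h. Samples were ultrafiltered to separate the Fe(III) complex, and the filtrate absorbance was read (450 nm; concentrations from ε max).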

Series [4] addresses Serotransferrin (Homo sapiens) (UniProt P02787). As to the kind of experiment: Percentage of removal of iron from iron-protein-transferrin. The series is classed as functional. Also noted: concentration or dose not given beside the values. Put shortly:
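Human transferrin, Fe(III)-loaded (50 μM), was mixed with chelator (100 μM) in MOPS (0.05 M, pH 7.4, 25 °C) with 25 mM NaHCO3. Absorbance at 400–500 nm was scanned every 2 min for 10 min, then every 5 min up to 3 h.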

Series [5] is described as follows: Acid dissociation constant (pKa2) was determined.
Series [6] in a line: Acid dissociation constant (pKa1) was determined. The series is classed as physicochemical. To be noted: for pKa: read-out: pKa1. Summed up:
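Simultaneous spectrophotometric/potentiometric titration of the ligand. Temperature held at 22.5 ± 0.1 °C, ionic strength 0.1 with KNO3. pKa values were obtained by global optimization across titrations at several ligand concentrations.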

Each structure is given as a SMILES string.

Serotransferrin (Homo sapiens), sequence (P02787 whole entry): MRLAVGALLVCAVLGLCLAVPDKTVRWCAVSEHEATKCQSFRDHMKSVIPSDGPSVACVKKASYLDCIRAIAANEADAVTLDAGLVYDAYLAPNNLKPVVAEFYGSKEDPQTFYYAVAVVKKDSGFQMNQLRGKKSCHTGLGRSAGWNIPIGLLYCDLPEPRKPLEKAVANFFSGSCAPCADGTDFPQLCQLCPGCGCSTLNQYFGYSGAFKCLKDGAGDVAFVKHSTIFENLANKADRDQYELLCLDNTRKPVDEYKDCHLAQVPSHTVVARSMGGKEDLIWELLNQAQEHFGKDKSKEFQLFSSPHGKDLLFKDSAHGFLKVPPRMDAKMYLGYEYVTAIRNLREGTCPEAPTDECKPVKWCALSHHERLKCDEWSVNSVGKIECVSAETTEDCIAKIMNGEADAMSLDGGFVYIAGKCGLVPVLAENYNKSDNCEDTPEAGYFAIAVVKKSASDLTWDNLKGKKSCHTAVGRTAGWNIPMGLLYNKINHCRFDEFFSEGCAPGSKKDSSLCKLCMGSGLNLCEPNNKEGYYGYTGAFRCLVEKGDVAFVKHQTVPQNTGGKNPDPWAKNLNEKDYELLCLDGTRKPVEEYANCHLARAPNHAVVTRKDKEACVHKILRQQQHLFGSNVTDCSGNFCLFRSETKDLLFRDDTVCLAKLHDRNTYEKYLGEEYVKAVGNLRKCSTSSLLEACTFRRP

On to `O/N=C/c1ccccn1`, for which the “Log beta3” value in series [1] stood at 30. Also, the Activity (in the series filed under Rattus norvegicus; in series [2]) was 108% in each case.
By logD is commonly meant lipophilicity at a set pH, counting ionised and neutral species. As for `CCCCCn1ccc(=O)c(O)c1C`, the logD in series [3] was 1.24.
In series [3], `Cc1c(O)c(=O)ccn1CCN` gave a logD of -1.55. Further, the Activity in the series filed under Equus caballus was found to be 23%; in series [4], 56%.
As for `Cc1c(O)c(=O)ccn1CCC(=O)N(C)C`, the logD in series [3] is -1.16.
On to `Oc1ccccc1O` [CATECHOL], for which, in series [1], the “Log beta3” value is on record as 44.9. Moreover, the pKa amounted to 13.3 in series [5] and 9.2 in series [6].
With `CCc1c(O)c(=O)ccn1CCOC`, the logD in series [3] was 0.0414.
Turning to `CCCn1ccc(=O)c(O)c1C`, the “Log beta3” value in series [1] is reported as 37.7. In addition, the pKa came out at 9.92 in series [5] (pKa2) and 3.62 in series [6]. The Activity amounted to 28% in the series filed under Equus caballus, 252% in the series filed under Rattus norvegicus, 105% in series [2] and 52% in series [4].
Regarding `CCCNC(=O)CCn1ccc(=O)c(O)c1C`, the logD in series [3] is -0.396.
With `Cc1c(O)c(=O)ccn1C(C)C`, in series [3], the logD was 0.0492. In addition, the Activity in the series filed under Equus caballus was 26%; in series [4], 51%.
Regarding `CCOCCCn1ccc(=O)c(O)c1CC`, the logD in series [3] was 0.716.
On the same count and under the same terms, under `CCc1nccc(O)c1O` stands 0.0453.
For the molecule `COCCn1ccc(=O)c(O)c1C`, the logD in series [3] is -0.409. For the same molecule, the Activity was found to be 28% in the series filed under Equus caballus and 55% in series [4].
The molecule `CCc1c(O)c(=O)ccn1C` gave a logD in series [3] of -0.205.
The same measure, in the same setting: the figure for `CCCCCCn1ccc(=O)c(O)c1C` is 1.9.
On the same count and under the same terms, the figure for `CCc1c(O)c(=O)ccn1C(C)C` is 0.732; for `CCCn1ccc(=O)c(O)c1CC` it is 0.702.
`CC(=O)N(O)CCCCCNC(=O)CCC(=O)N(O)CCCCCNC(=O)CCC(=O)N(O)CCCCCN`: the Activity in the series filed under Equus caballus stood at 11%; in series [4], 5%.
Take `Cc1c(O)c(=O)ccn1CCO`: in series [3], the logD is -1.1. For the same molecule, the figures for the Activity (in the series filed under Equus caballus; in series [4]) were 29% and 47%, respectively.
Turning to `CCn1cccc(O)c1=O`, in series [1], the “Log beta3” value was determined as 32. Besides, the Activity in the series listed under Rattus norvegicus is 115%; in series [2] it was 102%.
Regarding `CCn1ccc(=O)c(O)c1C`, the logD in series [3] is -0.31. Also, the “Log beta3” value in series [1] is reported as 37.7. For the same molecule, the pKa in series [5] (pKa2) was 9.88; in series [6], 3.65.
In turn, `CCN(C)C(=O)CCn1ccc(=O)c(O)c1C` showed a logD in series [3] of -0.686.
On the same count and under the same terms, under `CCCCCCn1ccc(=O)c(O)c1CC` stands 2.28; under `CCc1c(O)c(=O)ccn1CCO`, -0.658; under `CCCCCCCCn1ccc(=O)c(O)c1C`, 2.88.
Molecule `CCc1c(O)c(=O)ccn1CC` had a logD in series [3] of 0.25.
On the same count and under the same terms, the figure for `CCCCn1ccc(=O)c(O)c1CC` is 1.22; for `Cc1c(O)c(=O)ccn1CCCN` it is -2.1.
The same measure, in the same setting: under `Cc1c(O)c(=O)ccn1CCCCO` stands -0.742.
With `CC(=O)NO` [ACETOHYDROXAMIC ACID], the “Log beta3” value in series [1] is listed as 28.3. The molecule further returned a pKa in series [5] (pKa2) of 9.4.
As to `Cc1c(O)c(=O)ccn1CCC(=O)NC(C)C`, in series [3], the logD is -0.471.
`Cc1nccc(O)c1O` had a logD in series [3] of -0.495. Further, the “Log beta3” value in series [1] was 37.2. Further, the pKa in series [5] (pKa2) was 9.76; in series [6], 3.7.
As for `CCN(CC)C(=O)CCn1ccc(=O)c(O)c1C`, the logD in series [3] is -0.361.
In series [3], `CCOCCCn1ccc(=O)c(O)c1C` gave a logD of 0.121. The Activity in series [4] was 49%.
`Cc1c(O)c(=O)ccn1C` [DEFERIPRONE] had a logD in series [3] of -0.77. Besides, in series [1], the “Log beta3” value worked out at 37.2. For the same molecule, the Activity in the series filed under Equus caballus amounted to 34%; in series [4], 54%.
On to `Cc1c(O)c(=O)ccn1CCCC(=O)O`, for which the Activity in the series listed under Equus caballus was 12%; in series [4], 53%.
For the molecule `Cc1c(O)c(=O)ccn1CCCO`, the logD in series [3] was -0.879.
Consider `CCCCn1ccc(=O)c(O)c1C`, for which, in series [3], the logD was 0.703. For the same molecule, the results for the pKa in series [5] (pKa2) and in series [6] were 9.87 and 3.62, respectively. Also, the Activity in series [4] was found to be 52%.
As for `Oc1ccncc1O`, in series [5], the pKa2 came out at 9.6. The pKa in series [5] (pKa2) was 9.01; in series [6] it was 3.34. The same molecule registered a pKa1 in series [6] of 3.6.
Take `COCC(C)n1ccc(=O)c(O)c1C` (stereo not drawn): the logD in series [3] is -0.26.
In the case of `Oc1cccc2cccnc12` [OXYQUINOLINE], the “Log beta3” value in series [1] is 37. For the same molecule, the Activity in the series filed under Rattus norvegicus is listed as 110%; in series [2], 260%.
As for `CNC(=O)CCn1ccc(=O)c(O)c1C`, the logD in series [3] was -1.1.
On the same count and under the same terms, under `CCNC(=O)CCn1ccc(=O)c(O)c1C` stands -0.818.

The record behind these values is ChEMBL document CHEMBL1126773, “Synthesis, physicochemical properties, and biological evaluation of N-substituted 2-alkyl-3-hydroxy-4(1H)-pyridinones: orally active iron chelators with clinical potential” (J Med Chem, 1993).
